A short description of the data set: Toxicity liver stage against HepG2, at 10uM. Details: test concentration 10 uM, cell line HepG2-A16-CD81EGFP. To be noted: human, HepG2-A16-CD81EGFP cells; read-out: INHIBITION
Format: cell-based. A digest of the protocol: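 Uninfected HepG2-A16-CD81EGFP cells, 3 × 10^3 per well, 1536-well, plated on prespotted compound at 10 μM final, parasite-free screening media added to match infected plates; puromycin 10 μM positive, DMSO 0.5% negative; run in parallel with 48 h PbLuc assay at 37 °C, 5% CO2; viability by CellTiter-Glo luminescence, normalized to controls.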
In the case of `CC(C)N1C[C@H](O)C[C@H]1c1nc(-c2ccc(OC(F)(F)F)cc2)no1`, the cytotoxicity at 10 µM was -3.72%.

In the case of `CCC(CC)C(=O)N1CCN(Cc2cc(=O)c3ccccc3[nH]2)CC1`, the cytotoxicity at 10 µM was -9.55%. Then `COCc1nnc(NC(=O)CN2C(=O)c3ccccc3NC2C(C)C)s1` (centres undefined), with -4.19%; and `O=C(NCc1ccc2c(c1)OCO2)c1ccc(N2CCCCC2)nn1`, with -9.7%; and `CN1C(=O)CCCC12CCCN(C(=O)c1cc(F)cc(F)c1)C2` (centres undefined), with -1.54%. Then `CCc1ccc(CN2CCc3[nH]nc(C(=O)N4CCNC(=O)C4)c3C2)o1`, with 17.5%; and `Cc1noc(-c2ccc(-n3ncc(C(=O)O)c3C)nc2)n1`, with 0.748%. Then `CC1=Nc2c(c(O)nn2C(C)C)C(c2cn(C)nc2C)S1` (centres undefined), with -3.53%; and `CS(=O)(=O)NC[C@@H]1OC[C@H]2CN(C(=O)c3ccc[nH]3)CC[C@H]21`, with 0.253%; and `CCN1CCC2(CC1)NC(=O)c1cc(Br)ccc1-n1nnnc12`, with 1.47%.

Regarding `CC(C)n1cc(S(=O)(=O)N2CCCCCC2)cn1`, the cytotoxicity at 10 µM is 10%. Then `CN1CCCC1CCNC(=O)c1ccccc1-n1cnc(CN)c1` (centres undefined), with 8.6%; and `CC(=O)N1CCCC(c2nnc3n2CCN(C(=O)C2CCCCC2)C3)C1` (centres undefined), with 0.685%; and `CC1CCc2nc(NS(=O)(=O)c3cnn(C)c3)sc2C1` (centres undefined), with -0.842%. Regarding `CCCn1ccnc1-c1cccc(NC2CCOC2)c1` (centres undefined), the cytotoxicity at 10 µM was -3.1%. Then `O=S(=O)(N1CCCC1)N1CCN(CC2CCCO2)CC1` (centres undefined), with -0.185%; and `CCc1ocnc1C(=O)N1CCOC(c2nc(C(C)C)n[nH]2)C1` (centres undefined), with 7.43%.

Consider `Cc1cc(NC(=O)N2CCOCC2)nn1-c1ccccc1Cl`, for which the cytotoxicity at 10 µM came to 11.1%. With `O=C(NCC1CCC1)c1cccc(CN2CCS(=O)(=O)CC2)c1`, the cytotoxicity at 10 µM is -7.89%. In the case of `CCSc1cc(C(=O)NC2CCN(C(=O)c3ccccc3)CC2)ccn1`, the cytotoxicity at 10 µM came to 13.5%.

As to `CCCc1nc(C)c(C(=O)NCC2CCN(C3CC3)C2)s1` (centres undefined), the cytotoxicity at 10 µM is -9.34%. Then `CC(=O)N1CCCN(Cc2cc(F)cc(Br)c2)CC1`, with 7.72%; and `CCN(Cc1noc(C2CC2)n1)Cc1ccc(C#N)cc1F`, with -1.74%; and `CN(CC(=O)c1ccc2[nH]c(=O)[nH]c2c1)Cc1ccc2c(c1)OCO2`, with 5.34%.

For `COCCN1CCCN(C(=O)c2oc(C)nc2C)CC1`, the cytotoxicity at 10 µM was 2.04%. Consider `COCCCN(Cc1ccccc1Cl)C1CCS(=O)(=O)C1` (centres undefined), for which the cytotoxicity at 10 µM was 17.1%. Then `N#Cc1cccc(CN(CCO)Cc2ccsc2)c1`, with 19.6%; and `COc1ccc(C(CO)NC(=O)Nc2cccnc2)cc1` (centres undefined), with -15.7%. Then `Cc1ncc(CNC(=O)Nc2cc(C(F)(F)F)c[nH]c2=O)s1`, with -10.2%.

As for `Cn1ncc2c1C(COCC1CC1)CN(S(C)(=O)=O)C2` (centres undefined), the cytotoxicity at 10 µM was -73.6%. Then `N#Cc1cccc(N2CC3(CCN(C(=O)NC4CC4)C3)CC2=O)c1` (centres undefined), with -0.987%; and `CN(C)CC(=O)N1CCc2onc(Cn3cccn3)c2C1`, with -3.83%. Take `CN1CCC2(CC1)CN(C(=O)c1cccnc1)Cc1ccccc12`: the cytotoxicity at 10 µM was -66.2%. For `O=C1CC(c2cccnc2)C2(CCN(C(=O)c3ccncc3)CC2)N1` (centres undefined), the cytotoxicity at 10 µM was -6.64%. Take `Cn1cc(CN2C[C@@H]3[C@@H](C2)OCC(=O)N3Cc2ccncc2)cn1`: the cytotoxicity at 10 µM is -7.9%.

Turning to `COCC(NC(=O)c1cn2ccsc2n1)c1ccnn1C` (centres undefined), the cytotoxicity at 10 µM was -47.8%.

Turning to `Cc1nccn1CCC1CCCCN1Cc1cnc(N(C)C)nc1` (centres undefined), the cytotoxicity at 10 µM stood at 1.45%. Then `Fc1cccc(-c2noc3c2CN(Cc2cncn2C2CC2)CC3)c1`, with -1.24%. In the case of `NC(=O)COc1ccc(CN2CCNC(C(=O)NC3CC3)C2)cc1Cl` (centres undefined), the cytotoxicity at 10 µM is 0.887%. Then `Cc1ccc2nc(C)c(C)c(C(=O)N3CCC4(CCO4)CC3)c2c1`, with 0.707%; and `CC(C)c1nccn1C(C)C(=O)NCc1noc(Cc2cccs2)n1` (centres undefined), with -4.91%. For `Cc1cccc2nc(C(=O)N3CCC4(CCC(=O)N(C)C4)CC3)c(F)n12`, the cytotoxicity at 10 µM is -0.103%. Then `N#Cc1ccc(C(=O)N2CCCC3(C=Cc4ccccc4O3)CC2)cn1` (centres undefined), with 11.8%. Then `Cc1cc(C(=O)N2CCCC(C(=O)c3cccs3)C2)c(=O)[nH]c1C` (centres undefined), with -7.01%. Then `Cc1cccc(-n2ncc3c2CCCC3NCc2cnn(C)c2C)c1C` (centres undefined), with 13.8%; and `Cc1ccc(-c2ccnc(N[C@H]3COC[C@@H]3N3CCCC3)n2)c(C)n1`, with -1.45%. On to `Cc1ccc(C)c(-n2cc(CN3CCOCC3)c(-c3ccccc3)n2)c1`, for which the cytotoxicity at 10 µM came out at 13.1%. In the case of `CCc1nc(N2CCCN(c3ncccn3)CC2)c2cnn(C)c2n1`, the cytotoxicity at 10 µM came to 2.22%. Then `CS(=O)(=O)N1CCCC1C(=O)Nc1cnc2n1CCCC2` (centres undefined), with 2.72%.

For the molecule `CCN1CCN(C(=O)CCC2CCN(C(=O)CCSC)CC2)CC1`, the cytotoxicity at 10 µM was -1.56%. For `COc1ncccc1CN1CCc2[nH]cnc2C1CCSC` (centres undefined), the cytotoxicity at 10 µM was -13.7%. `COc1nccc(N2CCN(Cc3ccc(C)cc3)C(=O)C2)c1C#N`: the cytotoxicity at 10 µM is -16.5%. Turning to `O=C1N(Cc2ccccc2F)CCCC12CCN(C1CCSCC1)C2` (centres undefined), the cytotoxicity at 10 µM worked out at 0.0366%.

Consider `Clc1ccccc1C1(c2ccnc(-c3ncccn3)n2)CCNCC1`, for which the cytotoxicity at 10 µM is -6.28%. For `COCc1noc(-c2ccc(N(C)Cc3cc(C)no3)nc2)n1`, the cytotoxicity at 10 µM is -17.2%. Then `CC(C)NC(=O)[C@@]12CCO[C@@H]1CCN(Cc1ccc3c(c1)OCO3)C2`, with -1.34%.

For `O=C(CC1CC1)NCc1cn2c(n1)CN(Cc1nccs1)CC2`, the cytotoxicity at 10 µM was -74.1%. Then `Cn1cc(CN2CCn3cc(CNC(=O)CC4CC4)nc3C2)cn1`, with -83.3%. Then `Cc1oncc1C(=O)N1CC[C@H]2[C@H](C[C@@H](CN(C)C)N2CC2CC2)C1`, with 2.84%. For the molecule `CN(C)C(=O)c1cnc2n1CCN(Cc1cccc(C#N)c1)C2`, the cytotoxicity at 10 µM was -77.3%. Then `Cc1cc(CN2C[C@@H]3COC[C@@H](C(=O)N4CCCCO4)[C@@H]3C2)oc1C`, with -72.8%; and `CN(Cc1ccco1)[C@@H]1CN(CC2CCOCC2)[C@@H]2CCCO[C@H]12`, with -76.4%. Then `O=C1CC(c2ccncc2)C2(CCN(C(=O)NC3CC3)CC2)N1` (centres undefined), with -3.46%. Then `C[C@@H](N)C(=O)N1CC2(CCNCC2)c2cc(Cl)ccc21`, with -2.42%; and `Cc1ccoc1C(=O)N1C[C@H](OCc2cccnc2)[C@H]2OCCC[C@H]21`, with -5.28%; and `CN(C)CCOCC1CN(Cc2cccs2)Cc2ccnn2C1` (centres undefined), with -0.903%. In the case of `c1cnc(N2CCO[C@@H]3CN(Cc4ccoc4)C[C@@H]3C2)nc1`, the cytotoxicity at 10 µM is -1.36%.

For the molecule `O=C(Cc1ccncc1)N1C[C@@H]2CC[C@H]1CN(Cc1cccnc1)C2`, the cytotoxicity at 10 µM is 2.89%.

As to `CC(=O)Nc1ccsc1C(=O)N1CC[C@H]2CC[C@@H](C1)N2C`, the cytotoxicity at 10 µM is -1.47%.

These data come from ChEMBL document CHEMBL4513216, “Probing the Open Global Health Chemical Diversity Library for Multistage-Active Starting Points for Next-Generation Antimalarials” (ACS Infect Dis, 2020).
